Assay results published in ChEMBL document CHEMBL1817558, “Design, synthesis and antimicrobial activity of chiral 2-(substituted-hydroxyl)-3-(benzo[d]oxazol-5-yl)propanoic acid derivatives” (2011).
Converted amounts (≈) assume the structure as drawn.

What was measured:
Assay type in all cases: functional
Staphylococcus aureus [1] = assay: Antibacterial activity against Staphylococcus aureus ATCC 10832 after 24 hrs by NCCLS M7-A6 broth dilution method; details: ATCC 10832, 24 h
Summary of the method: (§1)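 96-well microtitre broth dilution in Mueller-Hinton broth, inoculum 10^5 CFU/mL. Compounds dissolved in DMSO at 4 mg/mL, then twofold serial dilution giving final 200 down to 0.39 µg/mL. Incubated 24 h at 37 °C. Cultures streaked on plates to check clarity; MIC taken as lowest concentration leaving the well clear. DMSO-only solvent control run at matching dilutions.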

Bacillus subtilis = assay: Antibacterial activity against Bacillus subtilis ATCC 33712 after 24 hrs by NCCLS M7-A6 broth dilution method; details: ATCC 33712, 24 h
Summary of the method: (§2)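 Broth microdilution MIC per NCCLS. The 4 mg/mL DMSO stock was diluted in Mueller-Hinton broth with inoculum at 10^5 CFU/mL. Twofold serial dilutions gave final concentrations of 200 to 0.39 µg/mL. Incubation was 24 h at 37 °C, and cultures were streaked on plates to check clarity. MIC was the lowest concentration giving a clear well. Controls were medium-only and DMSO-only inoculated broth.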

Staphylococcus aureus [2] = assay: Antibacterial activity against methicillin-resistant Staphylococcus aureus ATCC 700699 after 24 hrs by NCCLS M7-A6 broth dilution method; details: ATCC 700699, 24 h; summary of the method: as §1
Escherichia coli = assay: Antibacterial activity against Escherichia coli ATCC 11303 after 24 hrs by NCCLS M7-A6 broth dilution method; details: ATCC 11303, 24 h; summary of the method: as §2
Candida albicans = assay: microbe, parasite or virus in culture; details: ATCC 10231, 24 h

Compound	MIC (Staphylococcus aureus [1]) [µg/mL]	MIC (Bacillus subtilis) [µg/mL]	MIC (Staphylococcus aureus [2]) [µg/mL]	MIC (Escherichia coli) [µg/mL]	MIC (Candida albicans) [µg/mL]
Cc1oc(-c2ccccc2)nc1CCCc1nc2cc(C[C@H](Oc3ccc(Cl)cc3)C(=O)O)ccc2o1	6.25 (≈ 12.1 µM)	12.5 (≈ 24.2 µM)	6.25 (≈ 12.1 µM)	25 (≈ 48.4 µM)	> 200
Cc1oc(-c2ccccc2)nc1CCCc1nc2cc(C[C@H](Oc3ccccc3)C(=O)O)ccc2o1	25 (≈ 51.8 µM)	25 (≈ 51.8 µM)	25 (≈ 51.8 µM)	100 (≈ 207 µM)	> 200
Cc1oc(-c2ccccc2)nc1CCCc1nc2cc(C[C@H](Oc3cccnc3)C(=O)O)ccc2o1	200 (≈ 414 µM)	> 200	200 (≈ 414 µM)	> 200	> 200
Cc1oc(-c2ccccc2)nc1CCCc1nc2cc(C[C@H](Oc3cccc4ncccc34)C(=O)O)ccc2o1	25 (≈ 46.9 µM)	50 (≈ 93.7 µM)	25 (≈ 46.9 µM)	200 (≈ 375 µM)	> 200
Cc1oc(-c2ccccc2)nc1CCCc1nc2cc(C[C@H](Oc3ccc(F)cc3)C(=O)O)ccc2o1	12.5 (≈ 25 µM)	25 (≈ 49.9 µM)	12.5 (≈ 25 µM)	50 (≈ 99.9 µM)	> 200
Cc1oc(-c2ccccc2)nc1CCCc1nc2cc(C[C@H](Oc3cccc(F)c3)C(=O)O)ccc2o1	12.5 (≈ 25 µM)	25 (≈ 49.9 µM)	12.5 (≈ 25 µM)	50 (≈ 99.9 µM)	> 200
Cc1oc(-c2ccccc2)nc1CCCc1nc2cc(C[C@H](Oc3cc(F)c(F)c(F)c3)C(=O)O)ccc2o1	12.5 (≈ 23.3 µM)	6.25 (≈ 11.6 µM)	6.25 (≈ 11.6 µM)	25 (≈ 46.6 µM)	> 200
Cc1oc(-c2ccccc2)nc1CCCc1nc2cc(C[C@H](Oc3ccc(Br)cc3)C(=O)O)ccc2o1	3.12 (≈ 5.56 µM)	6.25 (≈ 11.1 µM)	3.12 (≈ 5.56 µM)	12.5 (≈ 22.3 µM)	> 200
Cc1oc(-c2ccccc2)nc1CCCc1nc2cc(C[C@H](Oc3ccccc3Br)C(=O)O)ccc2o1	25 (≈ 44.5 µM)	50 (≈ 89.1 µM)	25 (≈ 44.5 µM)	50 (≈ 89.1 µM)	> 200
Cc1oc(-c2ccccc2)nc1CCCc1nc2cc(C[C@H](Oc3ccc(Cl)cc3Cl)C(=O)O)ccc2o1	3.12 (≈ 5.66 µM)	3.12 (≈ 5.66 µM)	1.56 (≈ 2.83 µM)	6.25 (≈ 11.3 µM)	> 200
Cc1oc(-c2ccccc2)nc1CCCc1nc2cc(C[C@H](Oc3cccc(I)c3)C(=O)O)ccc2o1	3.12 (≈ 5.13 µM)	12.5 (≈ 20.5 µM)	1.56 (≈ 2.56 µM)	25 (≈ 41.1 µM)	> 200
Cc1oc(-c2ccccc2)nc1CCCc1nc2cc(C[C@H](Oc3ccc(I)cc3)C(=O)O)ccc2o1	1.56 (≈ 2.56 µM)	6.25 (≈ 10.3 µM)	1.56 (≈ 2.56 µM)	12.5 (≈ 20.5 µM)	> 200
Cc1oc(-c2ccccc2)nc1CCCc1nc2cc(C[C@H](Oc3ccc(C(F)(F)F)cc3)C(=O)O)ccc2o1	1.56 (≈ 2.83 µM)	6.25 (≈ 11.4 µM)	1.56 (≈ 2.83 µM)	12.5 (≈ 22.7 µM)	> 200
Cc1oc(-c2ccccc2)nc1CCCc1nc2cc(C[C@H](Oc3ccc(C#N)cc3)C(=O)O)ccc2o1	50 (≈ 98.5 µM)	50 (≈ 98.5 µM)	50 (≈ 98.5 µM)	200 (≈ 394 µM)	> 200
CC(=O)c1ccc(O[C@@H](Cc2ccc3oc(CCCc4nc(-c5ccccc5)oc4C)nc3c2)C(=O)O)cc1	100 (≈ 191 µM)	> 200	100 (≈ 191 µM)	> 200	> 200
Cc1ccc(O[C@@H](Cc2ccc3oc(CCCc4nc(-c5ccccc5)oc4C)nc3c2)C(=O)O)cc1	25 (≈ 50.3 µM)	50 (≈ 101 µM)	12.5 (≈ 25.2 µM)	50 (≈ 101 µM)	> 200
COc1ccc(O[C@@H](Cc2ccc3oc(CCCc4nc(-c5ccccc5)oc4C)nc3c2)C(=O)O)cc1	25 (≈ 48.8 µM)	50 (≈ 97.5 µM)	25 (≈ 48.8 µM)	100 (≈ 195 µM)	> 200

Compound	MIC (Staphylococcus aureus [1]) [µg/mL]	MIC (Bacillus subtilis) [µg/mL]	MIC (Staphylococcus aureus [2]) [µg/mL]	MIC (Escherichia coli) [µg/mL]	MIC (Candida albicans) [µg/mL]
Cc1oc(-c2ccccc2)nc1CCCc1nc2cc(C[C@H](Oc3ccc(C(C)(C)C)cc3)C(=O)O)ccc2o1	1.56 (≈ 2.9 µM)	3.12 (≈ 5.79 µM)	1.56 (≈ 2.9 µM)	3.12 (≈ 5.79 µM)	> 200
Cc1oc(-c2ccccc2)nc1CCCc1nc2cc(C[C@H](Oc3ccc(-c4ccccc4)cc3)C(=O)O)ccc2o1	1.56 (≈ 2.79 µM)	3.12 (≈ 5.59 µM)	1.56 (≈ 2.79 µM)	3.12 (≈ 5.59 µM)	> 200
Cc1oc(-c2ccccc2)nc1CCCc1nc2cc(C[C@H](Oc3ccc(OCc4ccccc4)cc3)C(=O)O)ccc2o1	1.56 (≈ 2.65 µM)	1.56 (≈ 2.65 µM)	1.56 (≈ 2.65 µM)	6.25 (≈ 10.6 µM)	> 200
CO[C@@H](Cc1ccc2oc(CCCc3nc(-c4ccccc4)oc3C)nc2c1)C(=O)O	200 (≈ 476 µM)	200 (≈ 476 µM)	100 (≈ 238 µM)	> 200	> 200
Cc1oc(-c2ccccc2)nc1CCCc1nc2cc(C[C@H](OC(C)C)C(=O)O)ccc2o1	50 (≈ 111 µM)	50 (≈ 111 µM)	50 (≈ 111 µM)	200 (≈ 446 µM)	> 200
Cc1oc(-c2ccccc2)nc1CCCc1nc2cc(C[C@@H](Oc3ccc(C(F)(F)F)cc3)C(=O)O)ccc2o1	12.5 (≈ 22.7 µM)	12.5 (≈ 22.7 µM)	6.25 (≈ 11.4 µM)	25 (≈ 45.4 µM)	> 200
Cc1oc(-c2ccccc2)nc1CCCc1nc2cc(C[C@@H](Oc3ccc(C(C)(C)C)cc3)C(=O)O)ccc2o1	12.5 (≈ 23.2 µM)	12.5 (≈ 23.2 µM)	12.5 (≈ 23.2 µM)	25 (≈ 46.4 µM)	> 200
Cc1oc(-c2ccccc2)nc1CCCc1nc2cc(C[C@@H](Oc3ccc(-c4ccccc4)cc3)C(=O)O)ccc2o1	12.5 (≈ 22.4 µM)	6.25 (≈ 11.2 µM)	6.25 (≈ 11.2 µM)	12.5 (≈ 22.4 µM)	> 200
Cc1oc(-c2ccccc2)nc1CCCc1nc2cc(C[C@@H](Oc3ccc(OCc4ccccc4)cc3)C(=O)O)ccc2o1	25 (≈ 42.5 µM)	12.5 (≈ 21.2 µM)	25 (≈ 42.5 µM)	25 (≈ 42.5 µM)	> 200
COC(=O)[C@H](Cc1ccc2oc(CCCc3nc(-c4ccccc4)oc3C)nc2c1)Oc1ccc(-c2ccccc2)cc1	> 200	> 200	> 200	> 200	> 200
CO/N=C(\C(=O)N[C@@H]1C(=O)N2C(C(=O)O)=C(COC(C)=O)CS[C@H]12)c1csc(N)n1 [CEFOTAXIME]	3.12 (≈ 6.85 µM)	0.78 (≈ 1.71 µM)	3.12 (≈ 6.85 µM)	200 (≈ 439 µM)	–
CC(C)(O/N=C(\C(=O)N[C@@H]1C(=O)N2C(C(=O)[O-])=C(C[n+]3ccccc3)CS[C@H]12)c1csc(N)n1)C(=O)O [CEFTAZIDIME]	0.78 (≈ 1.43 µM)	6.25 (≈ 11.4 µM)	12.5 (≈ 22.9 µM)	200 (≈ 366 µM)	–
CC1=C(C(=O)O)N2C(=O)[C@@H](NC(=O)[C@H](N)C3=CCC=CC3)[C@H]2SC1 [CEPHRADINE]	25 (≈ 71.5 µM)	50 (≈ 143 µM)	50 (≈ 143 µM)	25 (≈ 71.5 µM)	–
CC(=O)N1CCN(c2ccc(OCC3COC(Cn4ccnc4)(c4ccc(Cl)cc4Cl)O3)cc2)CC1 (stereo not drawn) [KETOCONAZOLE]	–	–	–	–	< 0.39
Clc1ccc(COC(Cn2ccnc2)c2ccc(Cl)cc2Cl)c(Cl)c1.O=[N+]([O-])O (stereo not drawn) [MICONAZOLE NITRATE]	–	–	–	–	1.56
CC1(C)S[C@@H]2[C@H](NC(=O)Cc3ccccc3)C(=O)N2[C@H]1C(=O)[O-].[Na+] [PENICILLIN G SODIUM]	3.12	< 0.39	3.12	0.78	–
